Test results published in ChEMBL document CHEMBL2046365, “Total synthesis and antifungal activity of (2S,3R)-2-aminododecan-3-ol” (2012).
Converted amounts (≈) assume the structure as drawn.

Tests used:
Format in all cases: functional
[1] = tested on: Candida parapsilosis; assay: Antifungal activity against Candida parapsilosis MTCC 1744 after 24 hrs by well diffusion method
Outline: (§1)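 Well diffusion on Mueller-Hinton agar plates, each surface-seeded with 0.1 mL of an MTCC Candida reference strain suspension at 1.5 × 10⁸ cfu/mL (0.5 McFarland). Compound added to 6.0 mm cork-bored wells at 300–1.4 per well; methanol well as negative control. Plates incubated 24 h at 30 °C. MIC taken as the lowest concentration giving an inhibition zone. Duplicates, mean reported.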

[2] = tested on: [Candida] aaseri; assay: Antifungal activity against Candida aaseri MTCC 1962 after 24 hrs by well diffusion method; outline: as §1
[3] = tested on: Nakaseomyces glabratus; assay: Antifungal activity against Candida glabrata MTCC 3019 after 24 hrs by well diffusion method; outline: as §1
[4] = tested on: Candida albicans; assay: Antifungal activity against Candida albicans MTCC 183 after 24 hrs by well diffusion method; outline: as §1
[5] = tested on: Candida albicans; assay: Antifungal activity against Candida albicans MTCC 7315 after 24 hrs by well diffusion method; outline: as §1
[6] = tested on: Candida albicans; assay: Antifungal activity against Candida albicans MTCC 3958 after 24 hrs by well diffusion method; outline: as §1
[7] = tested on: Candida albicans; assay: Antifungal activity against Candida albicans MTCC 854 after 24 hrs by well diffusion method; outline: as §1
[8] = tested on: Candida albicans; assay: Antifungal activity against Candida albicans; outline: as §1
[9] = tested on: Nakaseomyces glabratus; assay: Antifungal activity against Candida glabrata; outline: as §1
[10] = Lodderomyces parapsilosis, MTCC 1744, 24 h
[11] = Yamadazyma aaseri, MTCC 1962, 24 h

Work on Clc1ccc(COC(Cn2ccnc2)c2ccc(Cl)cc2Cl)c(Cl)c1 (configuration not stated) [MICONAZOLE] yielded an MIC [1, 10] of 9.9 µg/mL (≈ 23.8 µM), an MIC [2, 11] of 9.9 µg/mL (≈ 23.8 µM) and an MIC ([3]; MTCC 3019, 24 h) of 9.9 µg/mL (≈ 23.8 µM). The MIC ([4]; MTCC 183, 24 h) was 9.9 µg/mL (≈ 23.8 µM), the MIC ([5]; MTCC 7315, 24 h) was 9.9 µg/mL (≈ 23.8 µM) and the MIC ([6]; MTCC 3958, 24 h) was 9.9 µg/mL (≈ 23.8 µM). It also gave an MIC ([7]; MTCC 854, 24 h) of 9.9 µg/mL (≈ 23.8 µM).
C[C@@H]1[C@H](O)[C@@H](C)/C=C/C=C/C=C/C=C/C=C/C=C/C=C/[C@H](O[C@@H]2O[C@H](C)[C@@H](O)[C@H](N)[C@@H]2O)C[C@@H]2O[C@](O)(C[C@@H](O)C[C@@H](O)[C@H](O)CC[C@@H](O)C[C@@H](O)CC(=O)O[C@H]1C)C[C@H](O)[C@H]2C(=O)O [AMPHOTERICIN B] showed an MIC [1, 10] of 300 µg/mL (≈ 325 µM), an MIC [2, 11] of 300 µg/mL (≈ 325 µM) and an MIC ([3]; MTCC 3019, 24 h) of 300 µg/mL (≈ 325 µM). The MIC ([4]; MTCC 183, 24 h) was 300 µg/mL (≈ 325 µM), the MIC ([5]; MTCC 7315, 24 h) was 300 µg/mL (≈ 325 µM) and the MIC ([6]; MTCC 3958, 24 h) was 300 µg/mL (≈ 325 µM). It also gave an MIC ([7]; MTCC 854, 24 h) of 300 µg/mL (≈ 325 µM).
Work on CCCCCCCCC[C@@H](O)[C@H](C)N yielded an MIC [1, 10] of 4.9 µg/mL (≈ 24.3 µM), an MIC [2, 11] of 9.9 µg/mL (≈ 49.2 µM) and an MIC ([3]; MTCC 3019, 24 h) of 9.9 µg/mL (≈ 49.2 µM). The MIC ([4]; MTCC 183, 24 h) was 9.9 µg/mL (≈ 49.2 µM), the MIC ([5]; MTCC 7315, 24 h) was 9.9 µg/mL (≈ 49.2 µM) and the MIC ([6]; MTCC 3958, 24 h) was 19.8 µg/mL (≈ 98.3 µM). For the same compound, the MIC ([7]; MTCC 854, 24 h) was 37.5 µg/mL (≈ 186 µM), the MIC [8] was 0.7 µg/mL (≈ 3.48 µM) and the MIC [9] was 30 µg/mL (≈ 149 µM).
NYSTATIN was tested, and the MIC [1] was 150 µg/mL, the MIC [2] was 150 µg/mL and the MIC [3] was 150 µg/mL. The MIC [4] was 150 µg/mL, the MIC [5] was 150 µg/mL and the MIC [6] was 150 µg/mL. For the same compound, the MIC [7] was 150 µg/mL.
OC(Cn1cncn1)(Cn1cncn1)c1ccc(F)cc1F [FLUCONAZOLE] was tested, and the MIC [1, 10] was 18.8 µg/mL (≈ 61.4 µM), the MIC [2, 11] was 75 µg/mL (≈ 245 µM) and the MIC ([3]; MTCC 3019, 24 h) was 75 µg/mL (≈ 245 µM). It also gave an MIC ([4]; MTCC 183, 24 h) of 37.5 µg/mL (≈ 122 µM), an MIC ([5]; MTCC 7315, 24 h) of 37.5 µg/mL (≈ 122 µM) and an MIC ([6]; MTCC 3958, 24 h) of 75 µg/mL (≈ 245 µM). The MIC ([7]; MTCC 854, 24 h) was 37.5 µg/mL (≈ 122 µM).
